For 9 compounds, inhibition, IC50 and Ki results are on record in ChEMBL document CHEMBL4257453, “Identification of karanjin isolated from the Indian beech tree as a potent CYP1 enzyme inhibitor with cellular efficacy via screening of a natural product repository” (Medchemcomm, 2018).

Data set [1] concerns the target T1, CYP1A1 (Homo sapiens, UniProt P04798).
T1 sequence (P04798 whole entry): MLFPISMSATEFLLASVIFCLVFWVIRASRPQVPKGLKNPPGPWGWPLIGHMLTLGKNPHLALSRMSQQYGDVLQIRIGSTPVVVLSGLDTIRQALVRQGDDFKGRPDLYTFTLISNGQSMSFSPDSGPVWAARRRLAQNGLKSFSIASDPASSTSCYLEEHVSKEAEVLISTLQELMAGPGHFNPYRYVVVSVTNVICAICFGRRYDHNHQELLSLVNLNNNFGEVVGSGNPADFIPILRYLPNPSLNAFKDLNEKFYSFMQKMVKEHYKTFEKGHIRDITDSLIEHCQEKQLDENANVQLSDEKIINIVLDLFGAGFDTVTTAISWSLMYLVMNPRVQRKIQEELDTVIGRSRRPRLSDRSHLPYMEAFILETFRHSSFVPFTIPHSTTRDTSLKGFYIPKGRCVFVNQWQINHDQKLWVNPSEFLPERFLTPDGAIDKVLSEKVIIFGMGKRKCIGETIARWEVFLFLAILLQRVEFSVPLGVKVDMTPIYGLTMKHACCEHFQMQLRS
In words: Inhibition of recombinant human CYP1A1 expressed in baker's yeast-derived microsomes (Sacchrosomes) at 10 uM using 7-ethoxyresorufin substrate by EROD assay relative to control. The note with it: probe 7-ethoxyresorufin. The essentials:
(§1)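 Yeast microsomes carrying recombinant CYP (Sacchrosomes). Substrates per isoform are 7-ethoxyresorufin, 3-cyano-7-ethoxycoumarin, EOMCC or dibenzylfluorescein, read as endpoint fluorescence. Background from compound-only wells without enzyme is subtracted. Independent triplicate runs; α-naphthoflavone positive control.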

In data set [2] the target is T1, CYP1A1. Kind of data set: Inhibition of human recombinant CYP1A1 expressed in HEK293 cells at 10 uM using 7-ethoxyresorufin substrate preincubated for 30 mins followed by substrate addition and measured after 60 mins by fluorescence assay relative to control. The data set is classed as cell-based. The note with it: HEK293 cells expressing human recombinant CYP1A1, probe 7-ethoxyresorufin. The gist of the method:
(§2)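 HEK293 cells adapted to suspension and transiently transfected with pcDNA3.1 plasmids carrying the individual CYP; 100×10^3 cells per well in triplicate. […] Fluorogenic substrate is then added at 5 μM and fluorescence read for 60 min.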

A further data set concerns the target T2, Cytochrome P450 1A1 (Homo sapiens, UniProt P04798).
T2 sequence (P04798 whole entry): T1 sequence (P04798 whole entry)
In words: Inhibition of human recombinant CYP1A1 expressed in HEK293 cells using 7-ethoxyresorufin substrate preincubated for 30 mins followed by substrate addition and measured after 60 mins by fluorescence assay relative to control. The data set is classed as cell-based. The gist of the method:
as §2

In another data set the target is T3, Cytochrome P450 1A2 (Homo sapiens, UniProt P05177).
T3 sequence (P05177 whole entry): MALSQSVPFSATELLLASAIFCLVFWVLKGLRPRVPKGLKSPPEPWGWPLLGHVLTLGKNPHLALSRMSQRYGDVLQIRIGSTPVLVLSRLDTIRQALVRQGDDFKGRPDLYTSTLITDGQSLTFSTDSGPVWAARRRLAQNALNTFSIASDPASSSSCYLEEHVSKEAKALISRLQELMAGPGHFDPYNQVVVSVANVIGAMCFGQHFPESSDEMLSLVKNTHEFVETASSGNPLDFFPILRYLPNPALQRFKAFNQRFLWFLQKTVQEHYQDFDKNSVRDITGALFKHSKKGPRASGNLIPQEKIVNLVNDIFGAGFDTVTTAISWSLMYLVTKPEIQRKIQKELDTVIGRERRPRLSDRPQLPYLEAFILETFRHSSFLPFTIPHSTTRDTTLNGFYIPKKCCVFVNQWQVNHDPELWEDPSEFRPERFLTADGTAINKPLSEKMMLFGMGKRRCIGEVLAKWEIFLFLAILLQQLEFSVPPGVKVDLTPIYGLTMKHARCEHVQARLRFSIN
In words: Inhibition of human recombinant CYP1A2 expressed in HEK293 cells using 3-cyano-7-ethoxycoumarin substrate preincubated for 30 mins followed by substrate addition and measured after 60 mins by fluorescence assay relative to control. The data set is classed as ADME, cell-based. The essentials:
as §2

The target of a further data set is Cytochrome P450 2C9 (Homo sapiens, UniProt P11712). Kind of data set: Inhibition of human recombinant CYP2C9 expressed in HEK293 cells using 3-cyano-7-ethoxycoumarin substrate substrate preincubated for 30 mins followed by substrate addition and measured after 60 mins by fluorescence assay relative to control. The data set is classed as ADME, cell-based. The gist of the method:
as §2

In another data set the target is T4, CYP1B1 (Homo sapiens, UniProt Q16678).
T4 sequence (Q16678 whole entry): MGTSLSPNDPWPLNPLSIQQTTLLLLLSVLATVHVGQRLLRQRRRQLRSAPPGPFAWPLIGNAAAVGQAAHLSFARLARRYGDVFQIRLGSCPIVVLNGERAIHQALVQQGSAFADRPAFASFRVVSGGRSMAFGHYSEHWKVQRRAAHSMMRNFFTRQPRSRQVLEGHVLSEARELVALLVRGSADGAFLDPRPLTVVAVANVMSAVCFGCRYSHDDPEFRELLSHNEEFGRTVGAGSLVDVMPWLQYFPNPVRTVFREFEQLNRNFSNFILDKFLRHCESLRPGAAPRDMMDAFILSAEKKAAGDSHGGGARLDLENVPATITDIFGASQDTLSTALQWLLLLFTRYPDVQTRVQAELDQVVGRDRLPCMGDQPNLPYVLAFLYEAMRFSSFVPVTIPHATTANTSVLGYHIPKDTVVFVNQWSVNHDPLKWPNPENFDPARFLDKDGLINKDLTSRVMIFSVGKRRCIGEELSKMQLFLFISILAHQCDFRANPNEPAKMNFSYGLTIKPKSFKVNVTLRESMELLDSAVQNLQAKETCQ
In words: Inhibition of recombinant human CYP1B1 expressed in baker's yeast-derived microsomes (Sacchrosomes) at 10 uM using 7-ethoxyresorufin substrate by EROD assay relative to control. The data set is classed as ADME. The note with it: probe 7-ethoxyresorufin. The essentials: (§3)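 Yeast microsomes carrying recombinant CYP (Sacchrosomes). […] Substrates per isoform are 7-ethoxyresorufin, 3-cyano-7-ethoxycoumarin, EOMCC or dibenzylfluorescein, read as endpoint fluorescence. Background from compound-only wells without enzyme is subtracted. Independent triplicate runs; α-naphthoflavone positive control.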

The target in another data set is CYP2C19 (Homo sapiens, UniProt P33261). Kind of data set: Inhibition of recombinant human CYP2C19 expressed in baker's yeast-derived microsomes (Sacchrosomes) at 10 uM using 3-cyano-7-ethoxycoumarin substrate by EROD assay relative to control. The data set is classed as ADME. Particulars: probe 3-cyano-7-ethoxycoumarin. The gist of the method: as §3
Sequence of CYP2C19 (P33261 whole entry): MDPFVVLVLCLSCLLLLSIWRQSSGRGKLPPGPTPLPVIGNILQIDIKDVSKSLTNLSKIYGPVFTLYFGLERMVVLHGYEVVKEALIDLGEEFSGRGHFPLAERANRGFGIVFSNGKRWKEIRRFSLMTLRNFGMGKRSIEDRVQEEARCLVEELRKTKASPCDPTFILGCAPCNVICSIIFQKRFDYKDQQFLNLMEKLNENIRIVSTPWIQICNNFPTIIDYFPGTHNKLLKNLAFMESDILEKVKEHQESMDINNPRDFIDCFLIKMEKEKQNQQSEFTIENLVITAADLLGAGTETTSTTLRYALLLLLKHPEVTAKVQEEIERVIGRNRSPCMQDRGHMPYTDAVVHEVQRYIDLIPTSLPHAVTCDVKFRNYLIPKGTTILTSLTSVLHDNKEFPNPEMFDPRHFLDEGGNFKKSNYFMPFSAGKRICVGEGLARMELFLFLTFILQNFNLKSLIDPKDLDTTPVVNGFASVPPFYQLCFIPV
The target in the next data set is T5, Cytochrome P450 1B1 (Homo sapiens, UniProt Q16678).
T5 sequence (Q16678 whole entry): T4 sequence (Q16678 whole entry)
Kind of data set: Inhibition of human recombinant CYP1B1 expressed in HEK293 cells using 7-ethoxyresorufin substrate substrate preincubated for 30 mins followed by substrate addition and measured after 60 mins by fluorescence assay relative to control. The data set is classed as ADME, cell-based. The essentials: as §2

In the next data set the target is Cytochrome P450 2C19 (Homo sapiens, UniProt P33261). Kind of data set: Inhibition of human recombinant CYP2C19 expressed in HEK293 cells using 3-cyano-7-ethoxycoumarin substrate substrate preincubated for 30 mins followed by substrate addition and measured after 60 mins by fluorescence assay relative to control. The data set is classed as ADME, cell-based. The gist of the method:
as §2

For the next data set, the target named is CYP3A4 (Homo sapiens, UniProt P08684). Kind of data set: Inhibition of recombinant human CYP3A4 expressed in baker's yeast-derived microsomes (Sacchrosomes) at 10 uM using dibenzylfluorescein substrate by EROD assay relative to control. The data set is classed as ADME. Particulars: probe dibenzylfluorescein. The essentials:
as §3

For a further data set, the target named is Cytochrome P450 2D6 (Homo sapiens, UniProt P10635). Kind of data set: Inhibition of human recombinant CYP2D6 expressed in HEK293 cells using 7-ethoxy-methyloxy-3-cyanocoumarin substrate substrate preincubated for 30 mins followed by substrate addition and measured after 60 mins by fluorescence assay relative to control. The data set is classed as ADME, cell-based. The gist of the method:
as §2

The next data set concerns the target CYP2C9 (Homo sapiens, UniProt P11712). In words: Inhibition of recombinant human CYP2C9 expressed in baker's yeast-derived microsomes (Sacchrosomes) at 10 uM using 3-cyano-7-ethoxycoumarin substrate by EROD assay relative to control. The data set is classed as ADME. The note with it: probe 3-cyano-7-ethoxycoumarin. The gist of the method: as §3
A further data set has as its target CYP2D6 (Homo sapiens, UniProt P10635). Kind of data set: Inhibition of recombinant human CYP2D6 expressed in baker's yeast-derived microsomes (Sacchrosomes) at 10 uM using 7-ethoxy-methyloxy-3-cyanocoumarin substrate by EROD assay relative to control. The data set is classed as ADME. Particulars: probe 7-ethoxy-methyloxy-3-cyanocoumarin. The gist of the method:
as §3

The target in the next data set is T6, CYP1A2 (Homo sapiens, UniProt P05177).
T6 sequence (P05177 whole entry): T3 sequence (P05177 whole entry)
Kind of data set: Inhibition of recombinant human CYP1A2 expressed in baker's yeast-derived microsomes (Sacchrosomes) at 10 uM using 3-cyano-7-ethoxycoumarin substrate by EROD assay relative to control. The data set is classed as ADME. Particulars: probe 3-cyano-7-ethoxycoumarin. The gist of the method:
as §1

For another data set, the target named is Cytochrome P450 3A4 (Homo sapiens, UniProt P08684). In words: Inhibition of human recombinant CYP3A4 expressed in HEK293 cells using dibenzylfluorescein substrate substrate preincubated for 30 mins followed by substrate addition and measured after 60 mins by fluorescence assay relative to control. The data set is classed as ADME, cell-based. The gist of the method:
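HEK293 cells adapted to suspension and transiently transfected with pcDNA3.1 plasmids carrying the individual CYP; 100×10^3 cells per well in triplicate. Fluorogenic substrate is then added at 5 μM and fluorescence read for 60 min.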

Some results are limits rather than exact numbers.

Sequence of CYP2D6 (P10635 whole entry): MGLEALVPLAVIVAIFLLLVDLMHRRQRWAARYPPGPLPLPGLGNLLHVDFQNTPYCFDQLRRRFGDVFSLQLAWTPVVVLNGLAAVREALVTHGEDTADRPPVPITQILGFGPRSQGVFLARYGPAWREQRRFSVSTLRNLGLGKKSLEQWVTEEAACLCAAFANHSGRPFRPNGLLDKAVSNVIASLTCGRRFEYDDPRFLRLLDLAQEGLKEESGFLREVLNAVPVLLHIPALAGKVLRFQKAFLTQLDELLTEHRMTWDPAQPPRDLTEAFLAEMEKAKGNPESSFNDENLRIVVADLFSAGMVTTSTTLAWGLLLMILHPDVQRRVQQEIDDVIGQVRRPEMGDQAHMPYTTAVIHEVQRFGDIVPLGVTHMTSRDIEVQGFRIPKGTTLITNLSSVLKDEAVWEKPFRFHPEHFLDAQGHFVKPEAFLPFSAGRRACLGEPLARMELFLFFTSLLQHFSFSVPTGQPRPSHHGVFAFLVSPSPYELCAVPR
Sequence of CYP2C9 (P11712 whole entry): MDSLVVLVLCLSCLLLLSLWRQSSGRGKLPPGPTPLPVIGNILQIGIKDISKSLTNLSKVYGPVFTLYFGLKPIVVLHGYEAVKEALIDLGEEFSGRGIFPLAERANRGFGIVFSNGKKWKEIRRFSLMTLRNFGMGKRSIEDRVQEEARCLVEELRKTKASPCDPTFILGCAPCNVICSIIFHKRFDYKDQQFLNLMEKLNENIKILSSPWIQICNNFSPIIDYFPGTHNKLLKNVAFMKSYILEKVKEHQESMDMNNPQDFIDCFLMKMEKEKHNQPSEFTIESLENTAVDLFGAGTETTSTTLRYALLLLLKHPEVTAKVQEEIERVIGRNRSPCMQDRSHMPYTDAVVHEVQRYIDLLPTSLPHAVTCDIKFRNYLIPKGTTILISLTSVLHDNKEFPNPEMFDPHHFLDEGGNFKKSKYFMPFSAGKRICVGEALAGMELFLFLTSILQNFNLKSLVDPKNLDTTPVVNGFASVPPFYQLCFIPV
Sequence of CYP3A4 (P08684 whole entry): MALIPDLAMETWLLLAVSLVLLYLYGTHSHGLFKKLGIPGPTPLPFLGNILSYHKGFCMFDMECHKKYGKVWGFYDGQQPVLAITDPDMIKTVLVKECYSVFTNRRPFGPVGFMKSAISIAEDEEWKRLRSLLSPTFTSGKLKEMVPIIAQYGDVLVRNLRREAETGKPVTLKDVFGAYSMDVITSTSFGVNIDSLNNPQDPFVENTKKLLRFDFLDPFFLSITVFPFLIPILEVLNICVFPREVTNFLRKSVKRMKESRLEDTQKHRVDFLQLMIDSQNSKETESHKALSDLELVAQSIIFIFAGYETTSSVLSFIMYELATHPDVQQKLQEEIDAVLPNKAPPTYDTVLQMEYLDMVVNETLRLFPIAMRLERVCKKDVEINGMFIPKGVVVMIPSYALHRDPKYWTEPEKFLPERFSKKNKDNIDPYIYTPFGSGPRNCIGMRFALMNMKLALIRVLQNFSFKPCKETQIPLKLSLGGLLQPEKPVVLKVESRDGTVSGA
Sequence of Cytochrome P450 2D6 (P10635 whole entry): as the sequence (P10635 whole entry) above
Sequence of Cytochrome P450 2C9 (P11712 whole entry): as the sequence (P11712 whole entry) above
Sequence of Cytochrome P450 2C19 (P33261 whole entry): as the sequence (P33261 whole entry) above
Sequence of Cytochrome P450 3A4 (P08684 whole entry): as the sequence (P08684 whole entry) above

In general, inhibition refers to how much of the control response was suppressed. In the case of `O=c1ccc2ccc3occc3c2o1` [ANGELICIN], the inhibition at 10 µM on CYP1A1 [1] is 80%.

In general, IC50 refers to the midpoint of a concentration-inhibition curve. As usually defined, the Ki is the dissociation constant of the complex between target and ligand, obtained from inhibition or displacement. On to `COc1c2occc2c(OC)c2c(=O)cc(C)oc12` [KHELLIN], for which the inhibition at 1 h, 10 µM on CYP1A1 [2] amounted to 75%. The IC50 at Cytochrome P450 1A1 is 4.02 µM; on Cytochrome P450 1A2, 0.04 µM; at Cytochrome P450 2C9, above 10 µM; at Cytochrome P450 1B1, 34.6 µM; on Cytochrome P450 2C19 it was above 10 µM; at Cytochrome P450 2D6, above 10 µM. The figures for the Ki at Cytochrome P450 1A1 and on Cytochrome P450 1A2 were 3.8 µM and 0.031 µM, respectively. Besides, the inhibition at 10 µM on CYP1B1 was found to be 5%; at CYP2C19, 8%; at CYP1A1 [1], 92%; on CYP3A4, 11%; at CYP2C9 it was 12%; on CYP2D6, 8%. For the same compound, the inhibition at 10 µM on CYP1A2 was 99%.

For `CCOc1c2occc2cc2ccc(=O)oc12`, the inhibition at 10 µM on CYP1A1 [1] amounted to 89%.

Take `O=c1cc(-c2ccccc2)oc2c1ccc1ccccc12` [ALPHA-NAPHTHOFLAVONE]: the inhibition at 10 µM is 96% at CYP1B1; 9% at CYP2C19; 6% at CYP3A4; 10% at CYP2C9; 5% at CYP2D6.

Take `COc1c(C(=O)CC(=O)c2ccccc2)ccc2occc12`: the inhibition at 1 h, 10 µM on CYP1A1 [2] was 85%. Also, the IC50 was 2.23 µM on Cytochrome P450 1A1; 3.16 µM at Cytochrome P450 1A2; above 10 µM at Cytochrome P450 3A4; above 10 µM at Cytochrome P450 2C9; 6.04 µM at Cytochrome P450 1B1; above 10 µM at Cytochrome P450 2C19. The IC50 at Cytochrome P450 2D6 was above 10 µM. Also, the Ki turned out to be 1.96 µM on Cytochrome P450 1A1 and 3.86 µM on Cytochrome P450 1A2. Besides, the inhibition at 10 µM is 12% at CYP1B1; 3% on CYP2C19; 85 to 87% on CYP1A1 [1]; 9% on CYP3A4; 0% on CYP2C9; 14% on CYP2D6. The inhibition at 10 µM on CYP1A2 came to 8%.

On to `COc1c(O)cc2oc(-c3ccc(O)cc3)cc(=O)c2c1O` [HISPIDULIN], for which the inhibition at 10 µM at CYP1A1 [1] was 86%.

Take `CC(C)=CCOc1c2occc2cc2ccc(=O)oc12` [PENTOSALEN]: the inhibition at 10 µM at CYP1A1 [1] was 71%.

Turning to `CC1=C(CO)C(=O)O[C@@H]([C@@H](C)[C@H]2CC[C@H]3[C@@H]4C[C@H]5O[C@]56[C@@H](O)C=CC(=O)[C@]6(C)[C@H]4CC[C@]23C)C1` [WITHAFERIN A], the inhibition at 10 µM at CYP1A1 [1] came to 50%.

Turning to `O=c1cc(-c2ccc(O)cc2)oc2c([C@@H]3O[C@H](CO)[C@@H](O)[C@H](O)[C@H]3O)c(O)cc(O)c12` [VITEXIN], at CYP1A1 [1], the inhibition at 10 µM worked out at 42%.
